Experimental data from ChEMBL document CHEMBL1142894, “Preparation of 5-aryl-3-alkylthio-l,2,4-triazoles and corresponding sulfones with antiinflammatory-analgesic activity” (Bioorg Med Chem, 2007).
Calls of active or inactive are those of the source. The rule behind the calls is not given here.

Key:
[1] = tested on: Mus musculus; assay: Antiinflammatory activity against carrageenan-induced paw edema in Swiss albino mouse assessed as swelling thickness at 100 mg/kg, po after 90 mins; format: functional
Method in brief: (§1)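 Oral dosing in 0.5% CMC; vehicle to controls. Then carrageenan (0.5 mg/25 ll, freshly suspended in 154 mM saline) injected into the right hind paw subplantar tissue; saline into the left paw. Right-left footpad thickness difference measured by dial gauge calliper every 90 min over 6 h. Inhibition % is relative to vehicle control. n = 6; mean ± SEM.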

[2] = tested on: Mus musculus; assay: Antiinflammatory activity against carrageenan-induced paw edema in Swiss albino mouse assessed as swelling thickness at 100 mg/kg, po after 180 mins; format: functional; method in brief: as §1
[3] = tested on: Mus musculus; assay: Antiinflammatory activity against carrageenan-induced paw edema in Swiss albino mouse assessed as swelling thickness at 100 mg/kg, po after 270 mins; format: functional; method in brief: as §1
[4] = tested on: Mus musculus; assay: Antiinflammatory activity against carrageenan-induced paw edema in Swiss albino mouse assessed as swelling thickness at 100 mg/kg, po after 360 mins; format: functional; method in brief: as §1
[5] = tested on: Mus musculus; assay: Inhibition of carrageenan-induced paw edema in Swiss albino mouse at 100 mg/kg, po after 90 mins relative to control; format: functional; conditions: 1.5 h; method in brief: as §1
[6] = tested on: Mus musculus; assay: Inhibition of carrageenan-induced paw edema in Swiss albino mouse at 100 mg/kg, po after 180 mins relative to control; format: functional; conditions: 3 h; method in brief: as §1
[7] = tested on: Mus musculus; assay: Inhibition of carrageenan-induced paw edema in Swiss albino mouse at 100 mg/kg, po after 270 mins relative to control; format: functional; conditions: 4.5 h; method in brief: as §1
[8] = tested on: Mus musculus; assay: Inhibition of carrageenan-induced paw edema in Swiss albino mouse at 100 mg/kg, po after 360 mins relative to control; format: functional; conditions: 6 h; method in brief: as §1
[9] = tested on: Mus musculus; assay: Antiinflammatory activity in Swiss albino mouse assessed as inhibition of carrageenan-induced paw edema at 50 mg/kg, po; format: functional
[10] = tested on: Mus musculus; assay: Analgesic activity against p-benzoquinone-induced abdominal constriction in Swiss albino mouse assessed as number of writhings at 25 mg/kg, po; format: functional, Abdomen
Method in brief: (§2)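 Test samples given orally in 0.5% CMC; vehicle to controls. 60 min later, 2.5% (v/v) p-benzoquinone in distilled water, 0.1 ml/10 g, given i.p. Mice housed singly; writhes counted for 15 min starting 5 min after injection. Activity is % change from vehicle controls. n = 6; mean ± SEM.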

[11] = tested on: Mus musculus; assay: Analgesic activity against p-benzoquinone-induced abdominal constriction in Swiss albino mouse assessed as number of writhings at 50 mg/kg, po; format: functional, Abdomen; method in brief: as §2
[12] = tested on: Mus musculus; assay: Analgesic activity against p-benzoquinone-induced abdominal constriction in Swiss albino mouse assessed as number of writhings at 100 mg/kg, po; format: functional, Abdomen; method in brief: as §2
[13] = tested on: Mus musculus; assay: Analgesic activity against p-benzoquinone-induced abdominal constriction in Swiss albino mouse assessed as number of writhings at 200 mg/kg, po; format: functional, Abdomen; method in brief: as §2
[14] = tested on: Mus musculus; assay: Inhibition of p-benzoquinone-induced writhing in Swiss albino mouse at 25 mg/kg, po relative to control; format: functional
Method in brief: (§3)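 Mice, n = 6 per group, dosed orally with a suspension in 0.5% sodium CMC. 60 min later, 0.1 ml/10 g of 2.5% […] p-benzoquinone in distilled water given ip. Abdominal writhes counted per animal for 15 min, starting 5 min after injection. Expressed as % change in mean writhing count versus vehicle controls.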

[15] = tested on: Mus musculus; assay: Inhibition of p-benzoquinone-induced writhing in Swiss albino mouse at 50 mg/kg, po relative to control; format: functional; method in brief: as §3
[16] = tested on: Mus musculus; assay: Inhibition of p-benzoquinone-induced writhing in Swiss albino mouse at 100 mg/kg, po relative to control; format: functional; method in brief: as §3
[17] = tested on: Mus musculus; assay: Inhibition of p-benzoquinone-induced writhing in Swiss albino mouse at 200 mg/kg, po relative to control; format: functional; method in brief: as §3
[18] = tested on: Mus musculus; assay: Gastric-ulcerogenic effect in Swiss albino mouse assessed as lesions at 25 mg/kg, po; format: functional, organism-based; set-up: dose 25 mg/kg
Method in brief: (§4)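 Mice killed under deep ether anesthesia 3 h after the writhing test; the oral dose in 0.5% CMC was the one used in that test. Stomachs removed, opened along the great curvature and examined under a dissecting microscope for lesions or bleeding. Reported as ratio of ulceration; n = 6.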

[19] = tested on: Mus musculus; assay: Gastric-ulcerogenic effect in Swiss albino mouse assessed as lesions at 50 mg/kg, po; format: functional, organism-based; set-up: dose 50 mg/kg; method in brief: as §4
[20] = tested on: Mus musculus; assay: Gastric-ulcerogenic effect in Swiss albino mouse assessed as lesions at 100 mg/kg, po; format: functional, organism-based; set-up: dose 100 mg/kg; method in brief: as §4
[21] = tested on: Mus musculus; assay: Antiinflammatory activity against carrageenan-induced paw edema in Swiss albino mouse assessed as swelling thickness at 25 mg/kg, po after 90 mins; format: functional; method in brief: as §1
[22] = tested on: Mus musculus; assay: Antiinflammatory activity against carrageenan-induced paw edema in Swiss albino mouse assessed as swelling thickness at 25 mg/kg, po after 180 mins; format: functional; method in brief: as §1
[23] = tested on: Mus musculus; assay: Antiinflammatory activity against carrageenan-induced paw edema in Swiss albino mouse assessed as swelling thickness at 25 mg/kg, po after 270 mins; format: functional; method in brief: as §1
[24] = tested on: Mus musculus; assay: Antiinflammatory activity against carrageenan-induced paw edema in Swiss albino mouse assessed as swelling thickness at 25 mg/kg, po after 360 mins; format: functional; method in brief: as §1
[25] = tested on: Mus musculus; assay: Antiinflammatory activity against carrageenan-induced paw edema in Swiss albino mouse assessed as swelling thickness at 50 mg/kg, po after 180 mins; format: functional; method in brief: as §1
[26] = tested on: Mus musculus; assay: Antiinflammatory activity against carrageenan-induced paw edema in Swiss albino mouse assessed as swelling thickness at 50 mg/kg, po after 270 mins; format: functional; method in brief: as §1
[27] = tested on: Mus musculus; assay: Antiinflammatory activity against carrageenan-induced paw edema in Swiss albino mouse assessed as swelling thickness at 50 mg/kg, po after 360 mins; format: functional; method in brief: as §1
[28] = tested on: Mus musculus; assay: Antiinflammatory activity against carrageenan-induced paw edema in Swiss albino mouse assessed as swelling thickness at 200 mg/kg, po after 90 mins; format: functional; method in brief: as §1
[29] = tested on: Mus musculus; assay: Antiinflammatory activity against carrageenan-induced paw edema in Swiss albino mouse assessed as swelling thickness at 200 mg/kg, po after 180 mins; format: functional; method in brief: as §1
[30] = tested on: Mus musculus; assay: Antiinflammatory activity against carrageenan-induced paw edema in Swiss albino mouse assessed as swelling thickness at 200 mg/kg, po after 270 mins; format: functional; method in brief: as §1
[31] = tested on: Mus musculus; assay: Antiinflammatory activity against carrageenan-induced paw edema in Swiss albino mouse assessed as swelling thickness at 200 mg/kg, po after 360 mins; format: functional; method in brief: as §1
[32] = tested on: Mus musculus; assay: Inhibition of carrageenan-induced paw edema in Swiss albino mouse at 25 mg/kg, po after 90 mins relative to control; format: functional; conditions: 1.5 h; method in brief: as §1
[33] = tested on: Mus musculus; assay: Inhibition of carrageenan-induced paw edema in Swiss albino mouse at 25 mg/kg, po after 180 mins relative to control; format: functional; conditions: 3 h; method in brief: as §1
[34] = tested on: Mus musculus; assay: Inhibition of carrageenan-induced paw edema in Swiss albino mouse at 25 mg/kg, po after 270 mins relative to control; format: functional; conditions: 4.5 h; method in brief: as §1
[35] = tested on: Mus musculus; assay: Inhibition of carrageenan-induced paw edema in Swiss albino mouse at 25 mg/kg, po after 360 mins relative to control; format: functional; conditions: 6 h; method in brief: as §1
[36] = tested on: Mus musculus; assay: Inhibition of carrageenan-induced paw edema in Swiss albino mouse at 50 mg/kg, po after 90 mins relative to control; format: functional; conditions: 1.5 h
Method in brief: (§5)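 Mice, n = 6 per group. Test agent given orally as a suspension in 0.5% sodium CMC in distilled water; controls received vehicle only. Afterwards, 0.5 mg/25 ll carrageenan in saline (154 mM NaCl) injected subplantar into the right hind paw, saline into the left. Right-minus-left footpad thickness measured by dial gauge caliper every 90 min for 6 h. Inhibition is relative to vehicle-control group means.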

[37] = tested on: Mus musculus; assay: Inhibition of carrageenan-induced paw edema in Swiss albino mouse at 50 mg/kg, po after 180 mins relative to control; format: functional; conditions: 3 h; method in brief: as §1
[38] = tested on: Mus musculus; assay: Inhibition of carrageenan-induced paw edema in Swiss albino mouse at 50 mg/kg, po after 270 mins relative to control; format: functional; conditions: 4.5 h; method in brief: as §5
[39] = tested on: Mus musculus; assay: Inhibition of carrageenan-induced paw edema in Swiss albino mouse at 50 mg/kg, po after 360 mins relative to control; format: functional; conditions: 6 h; method in brief: as §5
[40] = tested on: Mus musculus; assay: Inhibition of carrageenan-induced paw edema in Swiss albino mouse at 200 mg/kg, po after 90 mins relative to control; format: functional; conditions: 1.5 h; method in brief: as §1
[41] = tested on: Mus musculus; assay: Inhibition of carrageenan-induced paw edema in Swiss albino mouse at 200 mg/kg, po after 180 mins relative to control; format: functional; conditions: 3 h; method in brief: as §1
[42] = tested on: Mus musculus; assay: Inhibition of carrageenan-induced paw edema in Swiss albino mouse at 200 mg/kg, po after 270 mins relative to control; format: functional; conditions: 4.5 h; method in brief: as §1
[43] = tested on: Mus musculus; assay: Inhibition of carrageenan-induced paw edema in Swiss albino mouse at 200 mg/kg, po after 360 mins relative to control; format: functional; conditions: 6 h; method in brief: as §1
[44] = tested on: Mus musculus; assay: Acute toxicity in Swiss albino mouse assessed as lethal effect at 25 mg/kg/day, po after 72 hrs; format: organism-based; set-up: route oral; conditions: in vivo
Method in brief: (§6)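 Oral single dose suspended in 0.5% carboxymethylcellulose, given after a 24 h fast; food and water returned 1 h after dosing. Vehicle-only controls. Mice observed at 1 h, then once daily for 72 h, for toxic signs and mortality.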

[45] = tested on: Mus musculus; assay: Acute toxicity in Swiss albino mouse assessed as lethal effect at 50 mg/kg/day, po after 72 hrs; format: organism-based; set-up: route oral; conditions: in vivo; method in brief: as §6
[46] = tested on: Mus musculus; assay: Acute toxicity in Swiss albino mouse assessed as lethal effect at 100 mg/kg/day, po after 72 hrs; format: organism-based; set-up: route oral; conditions: in vivo; method in brief: as §6
[47] = tested on: Mus musculus; assay: Acute toxicity in Swiss albino mouse assessed as lethal effect at 200 mg/kg/day, po after 72 hrs; format: organism-based; set-up: route oral; conditions: in vivo; method in brief: as §6
[48] = tested on: Mus musculus; assay: Antiinflammatory activity against carrageenan-induced paw edema in Swiss albino mouse assessed as swelling thickness at 50 mg/kg, po after 90 mins; format: functional; method in brief: as §1

CCS(=O)(=O)c1nc(-c2ccccc2Cl)n[nH]1
Activity [1]: 29.8 10^-2mm
Activity [2]: 33.8 10^-2mm
Activity [3]: 35 10^-2mm
Activity [4]: 38.5 10^-2mm
inhibition in vivo at 100 mg/kg [5]: 33.4%
inhibition in vivo at 100 mg/kg [6]: 34.4%
inhibition in vivo at 100 mg/kg [7]: 40.5%
inhibition in vivo at 100 mg/kg [8]: 44%
inhibition in vivo at 50 mg/kg [9]: 37.9%
Activity [10]: 38.2
Activity [11]: 23.4
Activity [12]: 23.4
Activity [13]: 45.9
inhibition in vivo at 25 mg/kg [14]: 25.7%
inhibition in vivo at 50 mg/kg [15]: 54.5%
inhibition in vivo at 100 mg/kg [16]: 50.5%
inhibition in vivo at 200 mg/kg [17]: 10.7%
Activity [18]: Active
Activity [19]: Active
Activity [20]: Active
Activity [21]: 47.2 10^-2mm
Activity [22]: 54.4 10^-2mm
Activity [23]: 59.1 10^-2mm
Activity [24]: 61.5 10^-2mm
Activity [25]: 35.8 10^-2mm
Activity [26]: 41.4 10^-2mm
Activity [27]: 40.5 10^-2mm
Activity [28]: 43.1 10^-2mm
Activity [29]: 45.8 10^-2mm
Activity [30]: 51.9 10^-2mm
Activity [31]: 56.5 10^-2mm
inhibition in vivo at 25 mg/kg [32]: 11.3%
inhibition in vivo at 25 mg/kg [33]: 8.4%
inhibition in vivo at 25 mg/kg [34]: 8.8%
inhibition in vivo at 25 mg/kg [35]: 14.6%
inhibition in vivo at 50 mg/kg [36]: 31.9%
inhibition in vivo at 50 mg/kg [37]: 39.7%
inhibition in vivo at 50 mg/kg [38]: 36.1%
inhibition in vivo at 50 mg/kg [39]: 43.8%
inhibition in vivo at 200 mg/kg [40]: 18.9%
inhibition in vivo at 200 mg/kg [41]: 22.9%
inhibition in vivo at 200 mg/kg [42]: 19.9%
inhibition in vivo at 200 mg/kg [43]: 21.5%
Activity [44]: Non-toxic
Activity [45]: Non-toxic
Activity [46]: Non-toxic
Activity [47]: Non-toxic
Activity [48]: 36.2 10^-2mm
